Measurements reported in PubChem BioAssay AID624056 (Southern Research Specialized Biocontainment Screening …, 2012).
“And” between values parts separate entries of the source, which are not always exact repeats. Identical values can stand only once. The source made the active and inactive calls.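 How the source made its calls: active means compounds specific to the target that block phage lysis by more than 30% when retested across doses; inactive means the rest, not confirmed on retesting.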

Test system: not listed separately
Assay: capsule biogenesis inhibitors via T7 lysis, dose response, EV36 K1 hybrid, OD600, round 7 (AID 624056)
Settings: E. coli EV36 T7 phage lysis inhibition, OD600; at 5 µM (top of the series)
In short: (§1)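 assay system = E. coli EV36 K1:K-12 hybrid | quantity = 1:100 dilution of overnight culture | also added = T7 bacteriophage | compound = two-fold dilution series, 1% DMSO | incubation = 1.5 h compound at 37 °C, 3 h after phage | measured by = absorbance at 600 nm before and 3 h after phage addition | read-out = lysis of capsule-free cells via OD600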

Structure (SMILES)	phage lysis inhibition
O=C(NC1CCNCC1)c1ccc2ncsc2c1	121% (inactive)
CC(C)(C)c1ccc(-c2cc(NC(=O)c3ccc(Br)s3)c(C(=O)O)s2)cc1	-11.6% (inactive)
O=C(Nc1cc(-c2ccc(OC(F)(F)F)cc2)sc1C(=O)O)c1cc2ccccc2o1	2.17% (inactive)
O=C(Nc1cc(-c2ccc(OC(F)(F)F)cc2)sc1C(=O)O)c1cccc(F)c1	75.5% (inactive)
O=C(NCCc1ccncc1)c1ccc2ncsc2c1	124% (inactive)
O=C(Nc1ccncc1)c1ccc2ncsc2c1	126% (inactive)
O=C(NCc1ccncc1)c1ccc2ncsc2c1	123% (inactive)
O=C(Nc1cc(-c2ccc(OCCCC(F)(F)F)cc2)sc1C(=O)O)c1cc(Br)c(Br)o1	-21.6% (inactive) and -21.4% (inactive)

Test system: E. coli EV36 T7 phage lysis inhibition, OD600
Assay: as above
Settings: not given
In short: as §1

Structure (SMILES)	IC50
CCOc1ccc(-c2cc(NC(=O)c3c(F)cc(F)cc3F)c(C(=O)O)s2)cc1	1830 nM
O=C(O)c1sc(-c2ccc(OC(F)(F)F)cc2)cc1NC(=O)c1c(F)cccc1F	1360 nM
O=C(Nc1cc(-c2ccc(OC(F)(F)F)cc2)sc1C(=O)O)c1ccc(Br)o1	1170 nM
O=C(O)c1sc(-c2ccc(OCC(F)(F)F)cc2)cc1NC(=O)c1c(F)cc(F)cc1F	1880 nM
CCOc1ccc(-c2cc(NC(=O)c3c(F)cccc3C(F)(F)F)c(C(=O)O)s2)cc1	2650 nM
CCCCOc1ccc(-c2cc(NC(=O)c3cc(Br)c(Br)o3)c(C(=O)O)s2)cc1	960 nM
CCCc1ccc(-c2cc(NC(=O)c3cc(Br)c(Br)o3)c(C(=O)O)s2)cc1	2350 nM
O=C(Nc1ccncc1)c1ccc2ncsc2c1	660 nM
CCCc1ccc(-c2cc(NC(=O)c3c(F)cc(F)cc3F)c(C(=O)O)s2)cc1	1520 nM
O=C(O)c1sc(-c2ccc(OCCCC(F)(F)F)cc2)cc1NC(=O)c1c(F)cc(F)cc1F	< 650 nM

Second part, the compound after the results:

IC50	Structure (SMILES)
530 nM	CCCOc1ccc(-c2cc(NC(=O)c3c(F)cc(F)cc3F)c(C(=O)O)s2)cc1
320 nM	CCCCOc1ccc(-c2cc(NC(=O)c3ccc(Br)o3)c(C(=O)O)s2)cc1
330 nM	CCCCOc1ccc(-c2cc(NC(=O)c3c(F)cc(F)cc3F)c(C(=O)O)s2)cc1
330 nM	O=C(Nc1cc(-c2ccc(OCC(F)(F)F)cc2)sc1C(=O)O)c1ccc(Br)o1
440 nM	O=C(O)c1sc(-c2ccc(OCCC(F)(F)F)cc2)cc1NC(=O)c1c(F)cc(F)cc1F
90 nM	O=C(O)c1sc(-c2ccc(OCCCC(F)(F)F)cc2)cc1NC(=O)c1c(F)cccc1F
320 nM	O=C(Nc1cc(-c2ccc(OCCC(F)(F)F)cc2)sc1C(=O)O)c1ccc(Br)o1
480 nM	O=C(Nc1cc(-c2ccc(OCCCC(F)(F)F)cc2)sc1C(=O)O)c1ccc(Br)o1
290 nM	CCCCOc1ccc(-c2cc(NC(=O)c3c(F)cccc3F)c(C(=O)O)s2)cc1
350 nM	O=C(O)c1sc(-c2ccc(OCC(F)(F)F)cc2)cc1NC(=O)c1c(F)cccc1F
560 nM	CCCc1ccc(-c2cc(NC(=O)c3c(F)cccc3F)c(C(=O)O)s2)cc1
340 nM	CCCc1ccc(-c2cc(NC(=O)c3ccc(Br)o3)c(C(=O)O)s2)cc1
50 nM	O=C(O)c1sc(-c2ccc(OCCC(F)(F)F)cc2)cc1NC(=O)c1c(F)cccc1F
410 nM	CCOc1ccc(-c2cc(NC(=O)c3c(F)cccc3F)c(C(=O)O)s2)cc1
310 nM	[N-]=[N+]=NCCOc1ccc(-c2cc(NC(=O)c3c(F)cccc3F)c(C(=O)O)s2)cc1
